Activity calls are given as the source filed them. The rule behind the calls is not given here.
Tests used:
Homo sapiens [1] = organism: Homo sapiens; experiment: Binding affinity to Central-type benzodiazepine receptor (unknown origin)
[2] = (§1) Cytotoxicity against human U-343 MGa cells assessed as inhibition of cell survival after 24 hrs by colorimetric viability MTS assay; type: functional, cell-based
Method in brief: (§2)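 U343 cells were seeded ~4.5 × 10³/well, grown 24 h, then treated 24 h with 10 nM–100 μM compound; vehicle (DMSO or EtOH) was ≤1%. Viability by MTS conversion relative to control (100%). IC50 was taken as the concentration giving half-maximal survival inhibition. Duplicates, ≥3 experiments, mean ± SEM.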

Homo sapiens [3] = organism: Homo sapiens; experiment: as §1; type: functional, cell-based; method in brief: as §2
Homo sapiens [4] = organism: Homo sapiens; experiment: Induction of mitochondrial membrane depolarization in human U-343 MGa cells at 10 uM after 5 hrs by cell fluo-analyzer relative to control; type: functional, cell-based
Method in brief: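 U343 cells were seeded ~60 × 10³/well, grown 24 h, then treated 5 h with 10 μM compound; CCCP 3 μM for 15 min served as depolarized control. Floating and adherent cells were pooled and stained with MitoPotential dye for 20 min at rt, then 7-AAD for 5 min. Percent live, depolarized and dead cells was read on a Muse cytometer.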

Homo sapiens [5] = organism: Homo sapiens; experiment: Cytotoxicity against human U-343 MGa cells assessed as decrease in cell viability at 50 uM after 24 hrs by colorimetric viability MTS assay; type: functional, cell-based
Method in brief: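 U343 cells in MEM with 10% FBS were seeded ~4.5 × 10³/well and grown 24 h. They were then exposed 24 h to 50 μM compound in complete medium; DMSO or EtOH vehicle was ≤1%. Viable cells were read by MTS colorimetric conversion as percent of vehicle control. Measurements in duplicate; mean ± SEM of three determinations.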

Translocator protein = Translocator protein (Rattus norvegicus, UniProt P16257); experiment: Displacement of [3H]PK11195 from TSPO in rat kidney mitochondrial membranes; type: cell membranes
[6] = Cytotoxicity against human U-343 MGa cells assessed as inhibition of cell survival at 100 uM after 24 hrs by colorimetric viability MTS assay; type: functional; method in brief: as §2
[7] = target: Translocator protein (Rattus norvegicus) (UniProt P16257); experiment: Displacement of [3H]PK11195 from TSPO in rat kidney mitochondrial membranes at 1 uM; type: cell membranes
Method in brief: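 Competition binding against 0.6 nM [³H]PK11195 in crude rat kidney mitochondrial membranes, 50 mM Tris–HCl pH 7.4. Six compound concentrations spanning 0.05 nM–20 μM, each in triplicate. IC50 from displacement curves, converted to Ki by Cheng–Prusoff. Percent inhibition taken at 1 μM. Values are mean ± SEM of three determinations.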

Homo sapiens [8] = organism: Homo sapiens; experiment: Induction of mitochondrial membrane depolarization in human U-343 MGa cells at 3 uM for 15 mins by cell fluo-analyzer relative to control; type: functional, cell-based
Method in brief: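 U343 cells were grown at 37 °C and 5% CO₂ in EMEM with 10% FBS, seeded at ~60 × 10³ cells/well and grown 24 h. They were then exposed to the uncoupler as a depolarized positive control. Floating and adherent cells were pooled and stained with MitoPotential dye (20 min, rt), then with 7-AAD (5 min). The Muse cytometer gave % live, depolarized and dead cells.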

[9] = target: Proto-oncogene tyrosine-protein kinase receptor Ret (Homo sapiens) (UniProt P07949); experiment: Inhibition of human Ret kinase at 10 uM
[10] = target: Receptor-type tyrosine-protein kinase FLT3 (Homo sapiens) (UniProt P36888); experiment: Inhibition of human FLT-3 kinase at 10 uM
Homo sapiens [11] = organism: Homo sapiens; experiment: Agonist activity at GPCR in human U-343 MGa cell membrane assessed as increase in basal [35S]GTPgamma binding at 100 uM; type: functional, cell membranes
[12] = target: Platelet-derived growth factor receptor beta (Homo sapiens) (UniProt P09619); experiment: Inhibition of human PDGFRbeta kinase at 10 uM
[13] = target: Vascular endothelial growth factor receptor 2 (Homo sapiens) (UniProt P35968); experiment: Inhibition of human KDR kinase at 1 uM
[14] = target: Vascular endothelial growth factor receptor 1 (Homo sapiens) (UniProt P17948); experiment: Inhibition of human FLT-1 kinase at 1 uM
[15] = target: Platelet-derived growth factor receptor beta (Homo sapiens) (UniProt P09619); experiment: Inhibition of human PDGFRbeta kinase at 1 uM
[16] = target: Tyrosine-protein kinase ABL1 (Homo sapiens) (UniProt P00519); experiment: Inhibition of human Abl kinase at 10 uM
[17] = target: Receptor tyrosine-protein kinase erbB-2 (Homo sapiens) (UniProt P04626); experiment: Inhibition of human HER2/ErbB2 kinase at 10 uM
[18] = target: Epidermal growth factor receptor (Homo sapiens) (UniProt P00533); experiment: Inhibition of human EGFR kinase at 10 uM
[19] = target: Serine/threonine-protein kinase mTOR (Homo sapiens) (UniProt P42345); experiment: Inhibition of human mTOR kinase at 10 uM
[20] = target: Protein kinase C beta type (Homo sapiens) (UniProt P05771); experiment: Inhibition of human PKCbeta2 at 10 uM
[21] = target: Vascular endothelial growth factor receptor 2 (Homo sapiens) (UniProt P35968); experiment: Inhibition of human KDR kinase at 10 uM
[22] = target: Receptor-type tyrosine-protein kinase FLT3 (Homo sapiens) (UniProt P36888); experiment: Inhibition of human FLT-3 kinase at 1 uM
[23] = target: Proto-oncogene tyrosine-protein kinase receptor Ret (Homo sapiens) (UniProt P07949); experiment: Inhibition of human Ret kinase at 1 uM
[24] = target: Tyrosine-protein kinase ABL1 (Homo sapiens) (UniProt P00519); experiment: Inhibition of human Abl kinase at 1 uM
[25] = target: Platelet-derived growth factor receptor alpha (Homo sapiens) (UniProt P16234); experiment: Inhibition of human PDGFRalpha kinase at 1 uM
[26] = target: Protein kinase C beta type (Homo sapiens) (UniProt P05771); experiment: Inhibition of human PKCbeta2 at 1 uM
[27] = target: Mast/stem cell growth factor receptor Kit (Homo sapiens) (UniProt P10721); experiment: Inhibition of human c-kit kinase at 10 uM
[28] = target: Platelet-derived growth factor receptor alpha (Homo sapiens) (UniProt P16234); experiment: Inhibition of human PDGFRalpha kinase at 10 uM
[29] = target: Epidermal growth factor receptor (Homo sapiens) (UniProt P00533); experiment: Inhibition of human EGFR kinase at 1 uM
[30] = target: Protein kinase C beta type (Homo sapiens) (UniProt P05771); experiment: Inhibition of human PKCbeta1 at 10 uM
Homo sapiens [31] = organism: Homo sapiens; experiment: Agonist activity at GPCR in human U-343 MGa cell membrane assessed as increase in basal [35S]GTPgamma binding at 0.1 nM; type: functional, cell membranes
[32] = target: Mast/stem cell growth factor receptor Kit (Homo sapiens) (UniProt P10721); experiment: Inhibition of human c-kit kinase at 1 uM
[33] = target: Receptor tyrosine-protein kinase erbB-2 (Homo sapiens) (UniProt P04626); experiment: Inhibition of human HER2/ErbB2 kinase at 1 uM
[34] = target: Serine/threonine-protein kinase mTOR (Homo sapiens) (UniProt P42345); experiment: Inhibition of human mTOR kinase at 1 uM
[35] = target: Vascular endothelial growth factor receptor 1 (Homo sapiens) (UniProt P17948); experiment: Inhibition of human FLT-1 kinase at 10 uM
[36] = target: Protein kinase C beta type (Homo sapiens) (UniProt P05771); experiment: Inhibition of human PKCbeta1 at 1 uM

Sequence of Protein kinase C beta type (Homo sapiens) (P05771 2-671 limits assumed): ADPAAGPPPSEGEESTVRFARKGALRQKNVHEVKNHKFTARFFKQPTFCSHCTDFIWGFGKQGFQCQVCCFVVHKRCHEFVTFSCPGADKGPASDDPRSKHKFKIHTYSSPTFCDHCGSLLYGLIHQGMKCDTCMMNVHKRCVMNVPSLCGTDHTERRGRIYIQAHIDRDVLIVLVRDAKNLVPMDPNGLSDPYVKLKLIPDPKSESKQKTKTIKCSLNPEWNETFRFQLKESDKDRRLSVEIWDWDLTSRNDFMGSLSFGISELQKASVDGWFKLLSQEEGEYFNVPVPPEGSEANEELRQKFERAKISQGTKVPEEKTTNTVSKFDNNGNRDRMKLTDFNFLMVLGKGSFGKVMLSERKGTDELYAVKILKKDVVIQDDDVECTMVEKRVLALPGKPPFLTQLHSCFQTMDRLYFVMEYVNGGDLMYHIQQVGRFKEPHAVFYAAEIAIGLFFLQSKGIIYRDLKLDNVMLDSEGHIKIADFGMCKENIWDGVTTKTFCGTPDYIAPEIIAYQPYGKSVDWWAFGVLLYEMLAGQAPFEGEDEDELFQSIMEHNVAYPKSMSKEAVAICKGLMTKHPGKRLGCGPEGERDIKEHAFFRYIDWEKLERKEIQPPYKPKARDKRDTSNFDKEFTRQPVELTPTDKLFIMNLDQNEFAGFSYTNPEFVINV
Sequence of Translocator protein (P16257 whole entry, looked up): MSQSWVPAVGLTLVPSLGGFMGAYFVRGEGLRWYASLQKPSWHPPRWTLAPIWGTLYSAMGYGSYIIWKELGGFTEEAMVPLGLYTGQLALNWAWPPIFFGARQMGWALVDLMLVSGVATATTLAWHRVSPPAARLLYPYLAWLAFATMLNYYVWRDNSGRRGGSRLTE
Sequence of Proto-oncogene tyrosine-protein kinase receptor Ret (Homo sapiens) (P07949 whole entry): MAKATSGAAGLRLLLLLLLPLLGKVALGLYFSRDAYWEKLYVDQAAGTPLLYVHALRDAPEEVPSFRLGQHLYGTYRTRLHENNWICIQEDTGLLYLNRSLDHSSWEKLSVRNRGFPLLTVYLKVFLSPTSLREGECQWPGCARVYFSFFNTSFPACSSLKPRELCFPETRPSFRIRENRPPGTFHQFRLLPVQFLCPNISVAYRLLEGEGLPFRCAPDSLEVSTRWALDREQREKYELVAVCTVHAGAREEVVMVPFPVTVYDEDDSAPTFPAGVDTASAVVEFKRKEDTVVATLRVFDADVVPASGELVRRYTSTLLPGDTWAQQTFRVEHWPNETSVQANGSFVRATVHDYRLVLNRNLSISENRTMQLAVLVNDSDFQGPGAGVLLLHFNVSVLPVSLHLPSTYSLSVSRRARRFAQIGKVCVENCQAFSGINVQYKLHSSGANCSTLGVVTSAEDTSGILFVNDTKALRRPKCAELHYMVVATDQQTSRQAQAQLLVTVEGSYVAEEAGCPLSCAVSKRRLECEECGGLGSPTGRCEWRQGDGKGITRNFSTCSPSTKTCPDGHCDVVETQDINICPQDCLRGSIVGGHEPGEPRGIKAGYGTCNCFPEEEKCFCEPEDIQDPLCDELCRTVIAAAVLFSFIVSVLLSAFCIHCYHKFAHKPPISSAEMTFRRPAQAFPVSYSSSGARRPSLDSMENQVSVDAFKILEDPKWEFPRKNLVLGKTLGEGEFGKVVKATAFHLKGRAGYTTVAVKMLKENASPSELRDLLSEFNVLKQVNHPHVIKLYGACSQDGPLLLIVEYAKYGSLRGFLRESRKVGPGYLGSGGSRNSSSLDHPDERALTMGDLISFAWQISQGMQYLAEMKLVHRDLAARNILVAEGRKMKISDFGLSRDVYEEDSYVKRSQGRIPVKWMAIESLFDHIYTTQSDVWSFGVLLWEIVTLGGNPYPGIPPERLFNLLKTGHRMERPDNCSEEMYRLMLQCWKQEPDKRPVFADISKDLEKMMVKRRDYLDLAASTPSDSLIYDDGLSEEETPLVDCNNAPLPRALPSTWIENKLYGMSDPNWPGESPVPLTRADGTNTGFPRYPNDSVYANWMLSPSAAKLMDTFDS
Sequence of Epidermal growth factor receptor (Homo sapiens) (P00533 whole entry): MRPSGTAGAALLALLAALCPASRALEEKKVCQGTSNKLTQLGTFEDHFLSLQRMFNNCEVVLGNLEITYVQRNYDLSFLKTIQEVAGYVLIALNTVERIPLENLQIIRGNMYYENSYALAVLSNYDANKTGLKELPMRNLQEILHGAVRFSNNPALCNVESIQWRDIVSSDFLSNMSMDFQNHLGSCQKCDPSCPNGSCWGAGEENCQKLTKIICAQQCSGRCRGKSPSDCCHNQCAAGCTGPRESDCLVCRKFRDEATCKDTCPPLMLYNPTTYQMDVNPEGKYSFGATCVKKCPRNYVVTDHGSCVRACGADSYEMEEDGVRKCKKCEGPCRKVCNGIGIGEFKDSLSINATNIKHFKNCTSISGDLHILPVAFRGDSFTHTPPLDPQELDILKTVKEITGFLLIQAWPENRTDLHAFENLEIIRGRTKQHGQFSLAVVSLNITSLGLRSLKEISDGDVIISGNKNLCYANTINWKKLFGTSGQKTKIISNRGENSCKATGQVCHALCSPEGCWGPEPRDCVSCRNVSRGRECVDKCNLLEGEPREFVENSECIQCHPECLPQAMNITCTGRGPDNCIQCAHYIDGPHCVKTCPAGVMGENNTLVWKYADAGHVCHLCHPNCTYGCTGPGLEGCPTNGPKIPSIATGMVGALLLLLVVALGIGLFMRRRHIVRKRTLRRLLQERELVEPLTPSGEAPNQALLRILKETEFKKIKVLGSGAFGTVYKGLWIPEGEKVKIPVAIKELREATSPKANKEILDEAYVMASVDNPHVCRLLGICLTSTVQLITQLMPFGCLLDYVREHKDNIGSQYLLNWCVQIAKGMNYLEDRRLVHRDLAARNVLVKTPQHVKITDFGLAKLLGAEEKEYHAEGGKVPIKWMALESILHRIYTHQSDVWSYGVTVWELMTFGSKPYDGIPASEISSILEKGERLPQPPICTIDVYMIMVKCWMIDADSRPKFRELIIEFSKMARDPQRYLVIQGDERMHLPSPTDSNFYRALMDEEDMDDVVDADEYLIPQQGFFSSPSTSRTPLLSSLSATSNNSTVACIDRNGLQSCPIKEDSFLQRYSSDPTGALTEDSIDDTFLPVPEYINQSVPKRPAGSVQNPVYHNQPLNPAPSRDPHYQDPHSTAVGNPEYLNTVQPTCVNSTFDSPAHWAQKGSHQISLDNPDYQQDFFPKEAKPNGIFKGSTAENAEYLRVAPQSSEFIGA
Sequence of Tyrosine-protein kinase ABL1 (Homo sapiens) (P00519 whole entry): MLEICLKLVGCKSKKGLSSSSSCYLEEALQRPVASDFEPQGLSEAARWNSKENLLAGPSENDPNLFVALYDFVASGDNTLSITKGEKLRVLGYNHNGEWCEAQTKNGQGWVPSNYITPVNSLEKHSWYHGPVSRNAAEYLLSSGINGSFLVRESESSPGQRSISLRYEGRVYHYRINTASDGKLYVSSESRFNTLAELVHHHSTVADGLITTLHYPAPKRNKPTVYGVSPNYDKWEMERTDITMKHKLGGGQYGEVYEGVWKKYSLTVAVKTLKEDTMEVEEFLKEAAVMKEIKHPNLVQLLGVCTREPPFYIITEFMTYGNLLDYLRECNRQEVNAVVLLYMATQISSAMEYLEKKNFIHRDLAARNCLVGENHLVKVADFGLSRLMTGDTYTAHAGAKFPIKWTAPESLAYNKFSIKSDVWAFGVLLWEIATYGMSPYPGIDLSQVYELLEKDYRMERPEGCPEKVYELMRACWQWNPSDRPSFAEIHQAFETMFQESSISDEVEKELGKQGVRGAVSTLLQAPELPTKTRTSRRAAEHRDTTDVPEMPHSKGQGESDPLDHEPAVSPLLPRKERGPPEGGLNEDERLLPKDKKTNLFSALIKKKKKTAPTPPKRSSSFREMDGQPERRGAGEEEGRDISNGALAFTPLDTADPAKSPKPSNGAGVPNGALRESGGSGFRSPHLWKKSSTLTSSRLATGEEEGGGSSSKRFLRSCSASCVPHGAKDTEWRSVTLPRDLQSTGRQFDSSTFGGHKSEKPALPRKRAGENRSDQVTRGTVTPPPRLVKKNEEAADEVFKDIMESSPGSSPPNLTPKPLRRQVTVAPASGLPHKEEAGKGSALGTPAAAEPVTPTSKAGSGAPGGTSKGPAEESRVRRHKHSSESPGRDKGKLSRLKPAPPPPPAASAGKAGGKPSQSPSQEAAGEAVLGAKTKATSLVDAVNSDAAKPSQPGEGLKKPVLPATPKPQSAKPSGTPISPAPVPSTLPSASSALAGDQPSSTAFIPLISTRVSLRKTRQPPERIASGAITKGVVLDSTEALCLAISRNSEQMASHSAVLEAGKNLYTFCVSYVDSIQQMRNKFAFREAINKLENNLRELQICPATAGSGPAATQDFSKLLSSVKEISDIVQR
Sequence of Translocator protein (Rattus norvegicus) (P16257 whole entry, looked up): as the sequence (P16257 whole entry, looked up) above

CCCCCCN(CCCCCC)C(=O)c1nc(-c2ccccc2)c2ccccc2n1
Activity (Homo sapiens [1]): inactive
IC50 [2]: 17700 nM
inhibition (Homo sapiens [3]): Dose-dependent effect
Activity (Homo sapiens [4]): Active
inhibition (Homo sapiens [5]): Active

CCOC(=O)c1ccc(CN(CC)C(=O)c2nc(-c3ccccc3)c3ccccc3n2)cc1
Ki (Translocator protein): 3.65 nM

CN(Cc1ccccc1)C(=O)c1nc(-c2ccc(Cl)cc2)c2ccccc2n1
Ki (Translocator protein): 6.12 nM

CCN(Cc1ccccc1)C(=O)c1nc(-c2ccccc2F)c2ccccc2n1
Ki (Translocator protein): 0.888 nM

CCN(Cc1ccccc1)C(=O)c1nc(-c2ccc(Cl)cc2)c2ccccc2n1
Ki (Translocator protein): 0.762 nM

CN(Cc1ccccc1)C(=O)c1cc2ccccc2c(-c2ccccc2Cl)n1
Ki (Translocator protein): 0.442 nM

CCCCN(CCCC)C(=O)c1nc(-c2ccccc2)c2ccccc2n1
Activity (Homo sapiens [1]): inactive

CCC(C)N(C)C(=O)c1nc(-c2ccccc2)c2ccccc2n1 (stereo not given)
Activity (Homo sapiens [1]): inactive

CCN(Cc1ccc(O)cc1)C(=O)c1nc(-c2ccccc2)c2ccccc2n1
Ki (Translocator protein): 8.76 nM

CCN(Cc1ccc(C)cc1)C(=O)c1nc(-c2ccccc2)c2ccccc2n1
Ki (Translocator protein): 2.57 nM

CCCCCN(CCCCC)C(=O)c1nc(-c2ccccc2)c2ccccc2n1
Activity (Homo sapiens [1]): inactive

CCCCCCN(CCCCCC)C(=O)c1nc(-c2ccc(Cl)cc2)c2ccccc2n1
Activity (Homo sapiens [1]): inactive

CCCCCCN(CCCCCC)C(=O)c1nc(-c2ccccc2Cl)c2ccccc2n1
Activity (Homo sapiens [1]): inactive

CCN(Cc1ccccc1)C(=O)c1nc(-c2ccccc2Cl)c2ccccc2n1
Ki (Translocator protein): 0.235 nM

CN(Cc1ccccc1)C(=O)c1nc(-c2ccccc2F)c2ccccc2n1
Ki (Translocator protein): 1.11 nM

CCC(C)N(C)C(=O)c1cc2ccccc2c(-c2ccccc2Cl)n1 (stereo not given) [PK-11195]
inhibition at 100 µM [6]: 40%
Activity (Homo sapiens [4]): Active

CCN(Cc1ccccc1)C(=O)c1nc(-c2ccccc2)c2cc(Cl)ccc2n1
Ki (Translocator protein): 24.3 nM

CCN(Cc1ccc(OC)cc1)C(=O)c1nc(-c2ccccc2)c2ccccc2n1
Ki (Translocator protein): 2.77 nM

CCN(Cc1ccc(C(=O)O)cc1)C(=O)c1nc(-c2ccccc2)c2ccccc2n1
Ki (Translocator protein): 719 nM

CCC(C)N(C)C(=O)c1nc(-c2ccccc2Cl)c2ccccc2n1 (stereo not given)
Activity (Homo sapiens [1]): inactive

CN(Cc1ccccc1)C(=O)c1nc(-c2ccccc2)c2ccccc2n1
Ki (Translocator protein): 3.99 nM

CCN(Cc1ccccc1)C(=O)c1nc(-c2ccc(C)cc2)c2ccccc2n1
Ki (Translocator protein): 1.49 nM

CCC(C)N(C)C(=O)c1nc(-c2ccccc2)c2cc(Cl)ccc2n1 (stereo not given)
Activity (Homo sapiens [1]): inactive

CCN(Cc1ccc(C)cc1)C(=O)c1nc(-c2ccccc2F)c2ccccc2n1
Ki (Translocator protein): 0.6 nM

O=C(NCc1ccccc1)c1nc(-c2ccccc2Cl)c2ccccc2n1
inhibition [7]: 16%

CCCCCCN(CCCCCC)C(=O)c1nc(-c2ccccc2)c2cc(Cl)ccc2n1
Activity (Homo sapiens [1]): inactive

CCN(Cc1ccccc1)C(=O)c1nc(-c2ccc(F)cc2)c2ccccc2n1
Ki (Translocator protein): 1.68 nM

O=C(NCc1ccccc1)c1nc(-c2ccccc2)c2ccccc2n1
inhibition [7]: 41%

CCN(Cc1ccc([N+](=O)[O-])cc1)C(=O)c1nc(-c2ccccc2)c2ccccc2n1
Ki (Translocator protein): 4.2 nM

CCN(Cc1ccccc1)C(=O)c1nc(-c2ccccc2)c2ccccc2n1
Ki (Translocator protein): 1.13 nM

N#CC(C#N)=NNc1cccc(Cl)c1
Activity (Homo sapiens [8]): Active

CCC(C)N(C)C(=O)c1nc(-c2ccc(Cl)cc2)c2ccccc2n1 (stereo not given)
Activity (Homo sapiens [1]): inactive

CCN(Cc1ccc(C)cc1)C(=O)c1nc(-c2ccccc2Cl)c2ccccc2n1
inhibition [9]: inactive
inhibition [10]: inactive
Activity (Homo sapiens [11]): inactive
inhibition [12]: inactive
inhibition [13]: inactive
IC50 [2]: 15100 nM
inhibition (Homo sapiens [3]): Dose-dependent effect
inhibition [14]: inactive
inhibition [15]: inactive
inhibition [16]: inactive
inhibition [17]: inactive
inhibition [18]: inactive
inhibition [19]: inactive
inhibition [20]: inactive
inhibition [21]: inactive
inhibition [22]: inactive
inhibition [23]: inactive
inhibition [24]: inactive
inhibition [25]: inactive
Activity (Homo sapiens [4]): Active
inhibition [26]: inactive
inhibition [27]: inactive
inhibition [28]: inactive
inhibition [29]: inactive
Ki (Translocator protein): 0.489 nM
inhibition [30]: inactive
Activity (Homo sapiens [31]): inactive
inhibition (Homo sapiens [5]): Active
inhibition [32]: inactive
inhibition [33]: inactive
inhibition [34]: inactive
inhibition [35]: inactive
inhibition [36]: inactive
